Data set [1] has as its system Mus musculus. Kind of data set: In vivo activation of GPR119 in normoglycemic 129SVE mouse assessed as increase in GIP level in plasma at 30 mg/kg, po measured after 45 mins relative to vehicle-treated control. The class given is functional, organism-based. Put shortly: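 Normoglycemic male 129SVE mice dosed orally (3 and 30 mg/kg); plasma GIP measured 45 min after dosing versus vehicle-treated controls; AR231453 at 30 mg/kg as reference agonist.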

The test system of data set [2] is Mus musculus. Kind of data set: Antidiabetic activity in normoglycemic 129SVE mouse assessed as suppression of plasma glucose AUC at 3 mg/kg, po administered 30 mins prior to glucose challenge measured over 120 mins by OGTT. The class given is functional, organism-based.
The subject of data set [3] is Rattus norvegicus. Kind of data set: Antidiabetic activity in Zucker diabetic fatty rat assessed as suppression of plasma glucose AUC at 3 mg/kg administered 60 mins prior to glucose challenge by OGTT relative to vehicle-treated control. The class given is functional.
Data set [4] has as its target T1, Glucose-dependent insulinotropic receptor (Homo sapiens, UniProt Q8TDV5).
T1 sequence (Q8TDV5 whole entry): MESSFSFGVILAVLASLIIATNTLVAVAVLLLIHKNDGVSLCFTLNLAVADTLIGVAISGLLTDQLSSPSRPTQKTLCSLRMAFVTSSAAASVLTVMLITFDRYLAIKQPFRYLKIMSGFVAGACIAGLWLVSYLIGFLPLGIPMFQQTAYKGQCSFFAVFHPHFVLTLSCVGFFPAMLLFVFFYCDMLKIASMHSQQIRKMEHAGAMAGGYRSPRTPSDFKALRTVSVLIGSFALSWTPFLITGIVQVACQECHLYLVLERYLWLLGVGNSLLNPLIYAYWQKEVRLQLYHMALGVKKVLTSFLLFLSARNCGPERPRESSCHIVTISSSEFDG
Kind of data set: Agonist activity at human GPR119 by HTRF cAMP assay. The class given is functional.

Data set [5] has as its target T2, Glucose-dependent insulinotropic receptor (Homo sapiens) (UniProt Q8TDV5).
T2 sequence (whole entry): T1 sequence (Q8TDV5 whole entry)
Kind of data set: Agonist activity at human GPR119 by HTRF cAMP assay relative to AR231453. It is filed as functional.

The target in data set [6] is T1, Glucose-dependent insulinotropic receptor. The data set is described as follows: Agonist activity at human GPR119 by serum shift assay. Put shortly: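 HTRF cAMP read-out with cells plated overnight; growth medium swapped for fetal bovine serum-containing medium. Compounds serially diluted in DMSO, then in PBS with IBMX and 0.1% BSA to 2× concentration (1% DMSO) before addition. Potency compared with and without serum.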

Data set [7] has as its target T3, Glucose-dependent insulinotropic receptor (Rattus norvegicus, UniProt Q7TQN8).
T3 sequence (Q7TQN8 whole entry): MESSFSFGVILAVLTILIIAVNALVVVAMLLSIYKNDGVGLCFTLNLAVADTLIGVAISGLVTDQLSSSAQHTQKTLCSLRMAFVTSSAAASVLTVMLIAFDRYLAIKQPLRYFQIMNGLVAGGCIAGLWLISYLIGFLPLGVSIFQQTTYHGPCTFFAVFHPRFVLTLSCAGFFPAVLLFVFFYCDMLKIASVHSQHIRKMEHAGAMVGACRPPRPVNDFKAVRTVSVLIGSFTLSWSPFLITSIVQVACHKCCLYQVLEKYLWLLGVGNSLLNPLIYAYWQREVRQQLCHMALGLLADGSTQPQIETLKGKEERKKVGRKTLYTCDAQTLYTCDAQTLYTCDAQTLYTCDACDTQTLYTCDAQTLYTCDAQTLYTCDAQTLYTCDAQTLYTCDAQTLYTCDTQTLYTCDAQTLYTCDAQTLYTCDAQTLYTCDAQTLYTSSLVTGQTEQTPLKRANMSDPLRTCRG
The data set is described as follows: Agonist activity at rat GPR119 by HTRF cAMP assay. It is filed as functional.

The target in data set [8] is T4, Glucose-dependent insulinotropic receptor (Rattus norvegicus) (UniProt Q7TQN8).
T4 sequence (whole entry): T3 sequence (Q7TQN8 whole entry)
Kind of data set: Agonist activity at rat GPR119 by HTRF cAMP assay relative to AR231453. It is filed as functional.

The nature of data set [9]: Half life in human liver microsomes. It is filed as ADME.
Data set [10] in a line: Half life in rat liver microsomes. The class given is ADME.
A short description of data set [11]: Half life in mouse liver microsomes. It is filed as ADME.
For data set [12], the system named is Mus musculus. Kind of data set: Antidiabetic activity in normoglycemic 129SVE mouse assessed as […] administered 30 mins prior to glucose challenge measured over 120 mins by OGTT. The class given is functional, organism-based.
For data set [13], the species on record is Rattus norvegicus. Kind of data set: Toxicity in rat assessed as physical mobility impairment. The class given is organism-based. The settings on record: in vivo.

Calls of active or inactive are those of the source. The rule behind the calls is not given here. Some results are limits rather than exact numbers.

Consider `CC(C)c1noc(C2CCN(c3ncnc(Nc4ccc(S(C)(=O)=O)cc4F)c3[N+](=O)[O-])CC2)n1`, for which the result with Mus musculus [1] was Active.

Turning to `N[C@@H](CC(=O)N1CCn2c(nnc2C(F)(F)F)C1)Cc1cc(F)c(F)cc1F` [SITAGLIPTIN], in the data set with Mus musculus [2], the result was Active. Further, the Activity in the data set with Rattus norvegicus [3] was found to be 57%.

Regarding `C[C@H](OC(=O)N1CCC(O[C@H]2CC[C@H](Oc3cnc(S(C)(=O)=O)cn3)CC2)CC1)C(F)(F)F`, the EC50 in [4] is 4.8 nM; in [6], 53 nM; in [7], 49.9 nM. The maximal effect (Emax) is 112% in data set [5] and 125% in [8]. In addition, the half-life in data set [9], in data set [10] and in data set [11] was > 1 h each time. Besides, the result in the data set on Mus musculus [12] was inactive.

In the case of `CS(=O)(=O)c1cnc(O[C@H]2CC[C@H](OC3CCN(C(=O)OC(C(F)(F)F)C(F)(F)F)CC3)CC2)cn1`, the EC50 worked out at 1.2 nM in data set [4], 45.2 nM in data set [6] and 10.9 nM in [7]. For the same molecule, the figures for the Emax in [5] and in data set [8] were 104% and 121%, respectively. Also, the half-life in data set [9], in data set [10] and in [11] was > 1 h throughout. In addition, in the data set listed under Rattus norvegicus [13], the Activity entry is reported as “Dose-dependent effect”.

Values taken from ChEMBL document CHEMBL3596131, “Discovery of a novel trans-1,4-dioxycyclohexane GPR119 agonist series” (Bioorg Med Chem Lett, 2015).
